Measurements as given in ChEMBL document CHEMBL3351505, “Ultrasound-assisted synthesis of novel 1,2,3-triazoles coupled diaryl sulfone moieties by the CuAAC reaction, and biological evaluation of them as antioxidant and antimicrobial agents” (Eur J Med Chem, 2014).
Values after ≈ are worked out from the molar mass of the structure shown. Active and inactive are the calls of the source. The calls are words filed in the database; no cut-off is given here.

Key:
[1] = system: Bacillus subtilis; assay: Antibacterial activity against Bacillus subtilis ATCC 6633 using 100 uL of test compound after 24 hrs by agar well diffusion method; type: functional
Summary of the method: (§1)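 Agar well diffusion. Nutrient agar was spread with bacterial suspension at 1×10⁸ CFU/mL, and 10 mm wells were cut. Wells were loaded with compound solution made at 200 mg per 1 mL DMSO. Plates were incubated 24 h at 37 °C and inhibition zones were measured. DMSO served as the negative control.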

[2] = system: Aspergillus niger; assay: Antifungal activity against Aspergillus niger using 100 uL of test compound after 48 hrs by agar well diffusion method; type: functional
Summary of the method: as §1, with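 “Sabouraud dextrose” for “Nutrient”, “yeast or fungal” for “bacterial”, “1×10⁶” for “1×10⁸”, “48” for “24”, “28” for “37”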

[3] = system: Saccharomyces cerevisiae; assay: Antifungal activity against Saccharomyces cerevisiae after 48 hrs by two fold serial dilution method; type: functional
Summary of the method: (§2)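 Two-fold serial broth dilution in a suitable broth, run only on compounds giving inhibition zones of at least 16 mm. Final concentrations were […]. Each 5 mL received 0.1 mL inoculum and was incubated 48 h at 28 °C. MIC was the lowest concentration without growth.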

[4] = system: Saccharomyces cerevisiae; assay: Antifungal activity against Saccharomyces cerevisiae using 100 uL of test compound after 48 hrs by agar well diffusion method; type: functional
Summary of the method: as §1, with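 “Sabouraud dextrose” for “Nutrient”, “yeast or fungal” for “bacterial”, “1×10⁶” for “1×10⁸”, “48” for “24”, “28” for “37”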

[5] = system: Pseudomonas aeruginosa; assay: Antibacterial activity against Pseudomonas aeruginosa ATCC 27953 after 24 hrs by two fold serial dilution method; type: functional
[6] = system: Micrococcus luteus; assay: Antibacterial activity against Sarcina lutea after 24 hrs by two fold serial dilution method; type: functional
[7] = system: Pseudomonas aeruginosa; assay: Antibacterial activity against Pseudomonas aeruginosa ATCC 27953 using 100 uL of test compound after 24 hrs by agar well diffusion method; type: functional; summary of the method: as §1
[8] = system: Staphylococcus aureus; assay: Antibacterial activity against Staphylococcus aureus ATCC 29213 using 100 uL of test compound after 24 hrs by agar well diffusion method; type: functional; summary of the method: as §1
[9] = system: Micrococcus luteus; assay: Antibacterial activity against Sarcina lutea using 100 uL of test compound after 24 hrs by agar well diffusion method; type: functional; summary of the method: as §1
[10] = system: Staphylococcus aureus; assay: Antibacterial activity against Staphylococcus aureus ATCC 29213 after 24 hrs by two fold serial dilution method; type: functional
[11] = system: Escherichia coli; assay: Antibacterial activity against Escherichia coli ATCC 25922 using 100 uL of test compound after 24 hrs by agar well diffusion method; type: functional; summary of the method: as §1
[12] = system: Bacillus subtilis; assay: Antibacterial activity against Bacillus subtilis ATCC 6633 after 24 hrs by two fold serial dilution method; type: functional
[13] = system: Klebsiella pneumoniae; assay: Antibacterial activity against Klebsiella pneumoniae ATCC 13883 after 24 hrs by two fold serial dilution method; type: functional
[14] = system: Aspergillus niger; assay: Antifungal activity against Aspergillus niger after 48 hrs by two fold serial dilution method; type: functional; summary of the method: as §2
[15] = system: Candida albicans; assay: Antifungal activity against Candida albicans NRRL Y-477 using 100 uL of test compound after 48 hrs by agar well diffusion method; type: functional
Summary of the method: as §1, with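 “Sabouraud dextrose” for “Nutrient”, “yeast or fungal” for “bacterial”, “1×10⁶” for “1×10⁸”, “48” for “24”, “28” for “37”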

[16] = Antioxidant activity assessed as DPPH free radical scavenging activity by spectrophotometric assay; type: physicochemical
Summary of the method: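 Sample solutions at several concentrations were added to 0.004% DPPH in methanol and incubated 60 min in the dark. Absorbance was read at 517 nm against a blank. Inhibition % = (A_blank − A_sample)/A_blank × 100, where the control contained all reagents except the test compound.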

[17] = system: Escherichia coli; assay: Antibacterial activity against Escherichia coli ATCC 25922 after 24 hrs by two fold serial dilution method; type: functional; conditions: ATCC 25922, 24 h
[18] = system: Klebsiella pneumoniae; assay: Antibacterial activity against Klebsiella pneumoniae ATCC 13883 using 100 uL of test compound after 24 hrs by agar well diffusion method; type: functional; summary of the method: as §1
[19] = system: Candida albicans; assay: Antifungal activity against Candida albicans NRRL Y-477 after 48 hrs by two fold serial dilution method; type: functional; summary of the method: as §2
[20] = system: Priestia megaterium; assay: Antibacterial activity against Bacillus megaterium ATCC 9885 after 24 hrs by two fold serial dilution method; type: functional
[21] = system: Priestia megaterium; assay: Antibacterial activity against Bacillus megaterium ATCC 9885 using 100 uL of test compound after 24 hrs by agar well diffusion method; type: functional; summary of the method: as §1

Row | SMILES | diameter of the inhibition zone (DIZ) [1] [mm] | diameter of the inhibition zone (DIZ) [2] [mm] | MIC [3] | diameter of the inhibition zone (DIZ) [4] | MIC [5] [µg/mL] | MIC [6] [µg/mL] | diameter of the inhibition zone (DIZ) [7] [mm] | diameter of the inhibition zone (DIZ) [8] [mm] | diameter of the inhibition zone (DIZ) [9] [mm] | diameter of the inhibition zone (DIZ) [11] [mm] | MIC [12] | MIC [14] [µg/mL] | diameter of the inhibition zone (DIZ) [15] | IC50 [16] [µg/mL] | MIC [17] [µg/mL] | diameter of the inhibition zone (DIZ) [18] [mm] | MIC ([20]; ATCC 9885, 24 h) [µg/mL] | diameter of the inhibition zone (DIZ) [21] [mm] | MIC ([10]; ATCC 29213, 24 h) [µg/mL] | MIC ([13]; ATCC 13883, 24 h) [µg/mL] | also measured
1 | CC(Cc1cn(Cc2ccccc2)nn1)(OCc1cn(Cc2ccccc2)nn1)c1ccc(S(=O)(=O)c2ccccc2)cc1 (centres undefined) | 14 | 34 | inactive | 14 mm | 200 (≈ 331 µM) | 200 (≈ 331 µM) | 19 | 14 | 17 | 18 | inactive | 25 (≈ 41.3 µM) | 16 mm | 600 (≈ 992 µM) | 200 (≈ 331 µM) | 15 | 200 (≈ 331 µM) | 17 | – | – | MIC [10]: inactive; MIC [13]: inactive; MIC ([19]; NRRL Y-477, 48 h): 200 µg/mL (≈ 331 µM)
2 | CC(Cc1cn(CC(=O)c2ccc(F)cc2)nn1)(OCc1cn(CC(=O)c2ccc(F)cc2)nn1)c1ccc(S(=O)(=O)c2ccccc2)cc1 (centres undefined) | 15 | 34 | inactive | 15 mm | 100 (≈ 144 µM) | 50 (≈ 71.8 µM) | 27 | 27 | 26 | 25 | inactive | 25 (≈ 35.9 µM) | inactive | 150 (≈ 215 µM) | 100 (≈ 144 µM) | 26 | 200 (≈ 287 µM) | 17 | 100 (≈ 144 µM) | 100 (≈ 144 µM) | MIC [19]: inactive
3 | O=S(=O)(c1ccccc1)c1ccc(C(O)Cc2cn(Cc3ccccc3)nn2)cc1 (centres undefined) | 17 | 30 | 200 µg/mL (≈ 477 µM) | 17 mm | 200 (≈ 477 µM) | 200 (≈ 477 µM) | 20 | 19 | 20 | 19 | – | 50 (≈ 119 µM) | 19 mm | 200 (≈ 477 µM) | 200 (≈ 477 µM) | 23 | – | 14 | 200 (≈ 477 µM) | 200 (≈ 477 µM) | MIC ([12]; ATCC 6633, 24 h): 200 µg/mL (≈ 477 µM); MIC ([19]; NRRL Y-477, 48 h): 200 µg/mL (≈ 477 µM); MIC [20]: inactive
4 | CC(O)(Cc1cn(CC(=O)c2ccc(F)cc2)nn1)c1ccc(S(=O)(=O)c2ccccc2)cc1 (centres undefined) | 19 | 32 | inactive | inactive | 200 (≈ 417 µM) | 200 (≈ 417 µM) | 22 | 17 | 21 | 19 | – | 50 (≈ 104 µM) | 15 mm | 425 (≈ 886 µM) | 200 (≈ 417 µM) | 19 | 200 (≈ 417 µM) | 17 | 200 (≈ 417 µM) | 200 (≈ 417 µM) | MIC ([12]; ATCC 6633, 24 h): 200 µg/mL (≈ 417 µM); MIC [19]: inactive
